Screens from PubChem.
Rin1-Abl PPI inh – inhibitors of Rin1-Abl protein binding, primary screen, biochemical, TR-FRET | AID 588664, 2011 | hit rate 0.4% among 360,000 | Tyrosine-protein kinase ABL1 (Homo sapiens) + Ras and Rab interactor 1 (Homo sapiens), … | inhibition, % at 7.35 µM; in the data active = inhibition above about 5%, passing the limit was not always enough
PG9 Ab binder – binders of HIV-1 gp120 antibody PG9, primary screen, biochemical, TR-FRET; inhibition, % at 6.7 µM; TR-FRET gp120-PG9 antibody binding; hit rate 0.43% among 360,000; in the data active = inhibition above about 8.5%
NR1D1 modulator – modulators of Rev-erb alpha DNA binding, primary screen, biochemical, FITC-DNA, fluorescence polarization, uHTS; Nuclear receptor subfamily 1 group D member 1 (Homo sapiens), P20393; Rev-erbα–FITC-DNA binding, 90 min; hit rate 0.79% among 370,000; activity, % at 10 µM;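 active = activity above about 14%, limit read from the data; passing the limit was not always enough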
Target sequence (P20393 whole entry, looked up): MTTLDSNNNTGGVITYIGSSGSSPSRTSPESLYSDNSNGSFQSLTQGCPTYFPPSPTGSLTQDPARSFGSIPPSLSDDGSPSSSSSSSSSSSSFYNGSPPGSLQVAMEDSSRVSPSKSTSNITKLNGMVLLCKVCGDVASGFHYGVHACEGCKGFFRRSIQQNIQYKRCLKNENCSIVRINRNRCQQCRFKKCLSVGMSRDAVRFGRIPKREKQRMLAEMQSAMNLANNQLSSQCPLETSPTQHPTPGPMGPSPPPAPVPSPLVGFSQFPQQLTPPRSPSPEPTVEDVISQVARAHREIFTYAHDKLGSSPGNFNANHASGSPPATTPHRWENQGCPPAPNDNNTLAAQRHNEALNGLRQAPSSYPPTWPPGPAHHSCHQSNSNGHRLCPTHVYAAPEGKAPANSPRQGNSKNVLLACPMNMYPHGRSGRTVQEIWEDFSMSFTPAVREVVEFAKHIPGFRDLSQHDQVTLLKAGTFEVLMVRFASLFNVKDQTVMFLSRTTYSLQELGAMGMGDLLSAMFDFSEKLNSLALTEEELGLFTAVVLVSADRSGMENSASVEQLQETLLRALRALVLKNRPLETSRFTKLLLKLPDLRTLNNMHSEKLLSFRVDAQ
TbMetRS inhib – T. brucei MetRS inhibitors, primary screen, biochemical, luminescence; hit rate 0.4% among 360,000; purified T. brucei MetRS, ATP depletion, Kinase-Glo luminescence; inhibition, % at 11.9 µM; methionyl-tRNA synthetase (Trypanosoma brucei brucei);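 active = inhibition above a per-plate cutoff of the control wells' mean inhibition plus 3 SD, cut at about 5.5% in these data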
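assay system = parasite MetRS enzyme | timing = 15 min preincubation, 2 h reaction, all 25 °C | evaluation = percent inhibition relative to median high and low control wells | medium = HEPES buffer containing pyrophosphatase, BSA, spermine, DTT | compound = single dose, 11.9 µM final nominal, 0.9% final DMSO | detection = Kinase-Glo luminescence, ATP depletion format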
PG9 binder conf – binders of anti-gp120 antibody PG9, confirmation, biochemical, TR-FRET; shares compounds with PG9 Ab binder; AID 651571, 2012; hit rate 90% among 1,500; inhibition, % at 6.7 µM; TR-FRET PG9 antibody binding; in the data active = inhibition above about 9%
PGV04 Ab binding – binders of control antibody PGV04, counter-screen for PG9 antibody binder project, biochemical, TR-FRET, distinct HIV envelope site; shares compounds with PG9 Ab binder; TR-FRET PGV04 antibody-gp120 binding; inhibition, % at 6.7 µM; hit rate 95% among 1,500; in the data active = inhibition above about 9.5%
PG9 bind DR – small-molecule binders of antibody PG9, dose response, biochemical, TR-FRET, HIV-1 gp120 antibody | shares compounds with PG9 Ab binder | TR-FRET PG9 antibody-gp120 binding inhibition | IC50, µM | 95 tested, under 10 active; in the data active = IC50 below about 10 µM
PGV04 DR counter – binders of control antibody PGV04, dose response, counter-screen for PG9 antibody binder project, biochemical, TR-FRET, distinct HIV envelope site; shares compounds with PG9 Ab binder; TR-FRET binding to control antibody PGV04; IC50, µM; hit rate 20% among 95; AID 651937, 2012
PG126 DR counter – binders of control antibody PG126, dose response, counter-screen for PG9 antibody binder project, biochemical, TR-FRET, distinct HIV envelope site; IC50, µM; hit rate 20% among 95; AID 651939, 2012; shares compounds with PG9 Ab binder; TR-FRET binding to antibody PG126, counterscreen
Numbers stand for hits; - = inactive; . = no result shown. Only some compounds are listed: those with a hit (about 1.8% of all), similar ones and a draw of the others. Rule as the data show it, unless noted: active = IC50 below about 9 µM; inactive = the rest.

SMILES | Rin1-Abl PPI inh | PG9 Ab binder | NR1D1 modulator | TbMetRS inhib | PG9 binder conf | PGV04 Ab binding | others
Cn1c(=O)c2c(nc(CN3CCN(C(=O)c4ccco4)CC3)n2Cc2ccc(Cl)cc2)n(C)c1=O | - | - | - | - | . | .
CCOC(=O)c1[nH]c2ccc(OC)cc2c1NC(=S)N1CCN(c2cccc(Cl)c2)CC1 | - | 54.5 | - | - | 16.1 | 29.6
CSc1nsc(SCC(=O)Nc2nc3ccc(C)cc3s2)n1 | - | 10 | - | - | 14 | 18
COc1ccc2ccc(OCC(=O)Nc3cc(C)on3)cc2c1 | - | 21 | - | - | 25 | 34
O=C(NCC1CCCCC1)c1cc(-c2cc(F)ccc2OCC2CCCO2)n[nH]1 (configuration not stated) | - | - | - | - | . | .
CC(C)[N+]1(C)C2CC[C@@H]1CC(OC(=O)C(CO)c1ccccc1)C2 (some centres not stated) | . | . | - | . | . | .
O=C(C1=C(O)C(=O)N(CCc2ccccc2)C1c1ccncc1)c1cc2ccccc2o1 (configuration not stated) | - | 19 | - | - | 30 | 40
O=C(NC(=S)Nc1cccc(NC(=S)NC(=O)c2ccccc2)c1)c1ccccc1 | - | 12 | - | - | - | 14
CCCCN(C(=O)C1CCN(C(=O)c2ccccc2C)CC1)c1c(N)n(CCCC)c(=O)[nH]c1=O | - | - | - | - | . | .
Cn1c(C(=O)N2CCN(c3nc4ccccc4s3)CC2)cc2sccc21 | - | 14 | - | - | 20 | 31
Cn1c2ccccc2c(=O)c2ccc(C#Cc3ccccn3)cc21 | . | 50 | - | . | 57 | 79
CCOC(=O)c1c(C)[nH]c(C)c1C(=O)COC(=O)CSc1ccc(C)cc1 | - | - | - | - | . | .
CCc1ccc(OCC(=O)OCC(=O)c2ccc3c(c2)NC(=O)CO3)cc1 | - | 14.6 | - | - | 24.0 | 33.4
CC(C)C[C@@H](CN)NC(=O)c1nc[nH]c1C(=O)N[C@@H](Cc1c[nH]c2ccccc12)C(=O)CNC[C@H](C)NC(=O)c1nc[nH]c1C(=O)N[C@@H](CC(=O)O)C(=O)O | - | - | - | - | . | .
O=c1c2oc3ccccc3c2[nH]c(=S)n1-c1ccccc1 | - | 17 | - | - | 14 | 13 | PG9 bind DR=-;PGV04 DR counter=-;PG126 DR counter=-
CCOc1cccc(C2C(C(=O)c3ccc(C)o3)=C(O)C(=O)N2CCCn2ccnc2)c1 (configuration not stated) | - | 9.1 | - | - | 15.2 | 18.8
O=C(Cn1c(=O)n(-c2ccccc2)c(=O)c2sccc21)N1CCCC1 | - | - | - | - | . | .
COc1ccc(-n2c(SCc3cccc4ccccc34)nnc2-c2ccccc2)cc1 | . | . | - | . | . | .
COc1cccc2cc(C(=O)C3=C(O)C(=O)N(CCN(C)C)C3c3ccc(Cl)cc3)oc12 (configuration not stated) | - | 14 | - | - | 22 | 28
Cc1cccc2cc(C#N)c(SCC(=O)NNC(=O)Cc3ccccc3)nc12 | - | 17.2 | - | - | 34.6 | 28.3
CCOc1ccc(NC(=O)CC(Cc2cc(C)cc(C)c2)C(=O)O)cc1 (configuration not stated) | - | - | - | - | . | .
Cc1cccc(NC(=O)CNC(=O)[C@@H](Cc2ccccc2)NC(=O)[C@H]2O[C@@H](n3ccc(N)nc3=O)[C@H](O)[C@@H]2O)c1C | . | - | - | . | . | .
